Assay outcomes: PubChem BioAssay, several laboratories
A selection: hits, their analogues and other compounds. The true share with any hit is near 2.9%.
CRFR2-BP antag: CRF-BP/CRF-R2 complex antagonism. AID 588475. HEK293 CRF-R2/CRF-BP, CRF-induced calcium fluorescence. inhibition, % at 11.8 µM. 350,000 compounds, 0.59% hits;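 active = inhibition of the ligand-induced calcium signal above about 50% at the single tested concentration, limit read from the data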
KLK7 zymogen act: proKLK7 (human) activation, primary screen; purified proKLK7, EDANS-DABCYL substrate fluorescence; 100% is mature enzyme control, 0% vehicle; P49862; AID 652039; 370,000 compounds, 0.9% hits; activation, % at 7 µM;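 active = activation above the mean of all tested compounds plus 3 SD, computed per campaign excluding outliers beyond control limits, cut at about 13% in these data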
Tn7 DDE FP: disrupts Tn7 cyclic peptide binding to fibrin D-Dimer-E complex. 370,000 compounds, 0.13% hits. inhibition, % at 8.3 µM. FP displacement of FITC-Tn7 peptide from fibrin DD(E); 0% = median of compound wells per plate. P02675;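 active = inhibition above the mean of compounds falling within the control limits plus 3 SD of them, cut at about 14% in these data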;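 also: 0% = plate median of compound wells and 100% = 10 µM Aha-Tn7 peptide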
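Also added: labelled Tn7 tracer, 0.1 µM; Assay system: human fibrin DD(E) protein; Amount: 2 µM fibrin DD(E); Schedule: 10 min compound pre-incubation, 3 h probe incubation at room temperature; Repeats: one replicate per compound; Read-out basis: percent inhibition; Measured by: fluorescence polarization of the labelled Tn7 tracer.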
DDE Tn6 FP inh: inhibitors of Tn6 peptide binding to human fibrin DD(E); Fibrin DD(E) TRITC-Tn6 fluorescence polarization displacement; 370,000 compounds, 0.21% hits; inhibition, % at 8.3 µM; AID 720509;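 active = inhibition above a per-campaign cutoff: mean of compounds within control limits plus 3 SD, cut at about 15% in these data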;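 also: 0% = median of all compound wells on the plate and 100% = blocking peptide control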
CRFR2-BP ag: CRF-BP/CRF-R2 complex agonism. AID 588473. activation, % at 13.2 µM. HEK293 CRF-R2/CRF-BP, calcium dye fluorescence (FLIPR); percent of saturating CRF peptide response. 350,000 compounds, 0.46% hits;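 active = activation of at least 50%, plus an integration ratio under a set limit after plate pattern correction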;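 also: plate controls were neutral control wells without compound for no effect and CRF at EC100 for full effect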
CendR NRP1 mod: alters CendR peptide binding to human NRP-1 | FAM-RPARPAR peptide binding to NRP-1, fluorescence polarization | inhibition, % at 25 µM | AID 602438 | O14786 | 360,000 compounds, 0.85% hits;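 active = inhibition or corrected inhibition above about 18%, plus a signal ratio from 0.5 to 1.5, limit read from the data, passing the limit was not always enough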
Target sequence (O14786 whole entry, looked up): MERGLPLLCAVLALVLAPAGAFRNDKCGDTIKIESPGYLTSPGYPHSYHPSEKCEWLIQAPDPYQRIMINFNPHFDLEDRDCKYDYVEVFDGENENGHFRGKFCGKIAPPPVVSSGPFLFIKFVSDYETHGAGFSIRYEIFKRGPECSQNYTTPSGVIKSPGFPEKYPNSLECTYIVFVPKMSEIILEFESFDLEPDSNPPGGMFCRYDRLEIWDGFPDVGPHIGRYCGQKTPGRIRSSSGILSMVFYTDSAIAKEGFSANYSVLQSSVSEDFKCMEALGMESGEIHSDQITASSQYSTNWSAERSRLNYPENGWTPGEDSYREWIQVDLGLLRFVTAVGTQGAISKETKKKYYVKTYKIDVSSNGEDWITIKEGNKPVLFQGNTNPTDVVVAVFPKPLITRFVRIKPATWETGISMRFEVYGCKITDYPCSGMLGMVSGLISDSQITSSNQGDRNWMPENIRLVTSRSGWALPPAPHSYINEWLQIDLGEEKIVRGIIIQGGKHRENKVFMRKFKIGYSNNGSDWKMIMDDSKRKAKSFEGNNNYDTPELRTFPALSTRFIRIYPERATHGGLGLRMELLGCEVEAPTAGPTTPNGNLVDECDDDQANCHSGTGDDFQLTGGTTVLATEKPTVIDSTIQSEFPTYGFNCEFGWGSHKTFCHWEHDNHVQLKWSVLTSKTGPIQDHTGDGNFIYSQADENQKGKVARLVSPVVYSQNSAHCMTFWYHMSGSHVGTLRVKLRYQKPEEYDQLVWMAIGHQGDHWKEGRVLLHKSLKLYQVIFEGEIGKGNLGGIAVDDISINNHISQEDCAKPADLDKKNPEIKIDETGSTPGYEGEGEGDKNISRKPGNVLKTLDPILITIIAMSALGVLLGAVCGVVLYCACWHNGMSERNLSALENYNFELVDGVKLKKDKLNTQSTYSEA
KLK7 act conf: confirmation of human kallikrein-7 zymogen activators | activation, % at 7 µM | 3,200 compounds, 68% hits | purified proKLK7, EDANS-DABCYL substrate fluorescence; scaled: vehicle 0, mature enzyme 100 | shares compounds with KLK7 zymogen act;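 active = activation, as change over the incubation, above the mean of all tested compounds plus 3 SD, cut at about 13% in these data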
EDANS-DABCYL int: optically interferes with EDANS-DABCYL signal, flagging KLK7 hits; shares compounds with KLK7 zymogen act; EDANS-DABCYL substrate fluorescence interference, no enzyme, 4 h; solvent 0%, active enzyme control 100%; activation, % at 7 µM; 3,200 compounds, 80% hits;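 active = activation above the all-compound mean plus 3 SD, ignoring values outside control-based bounds, cut at about 4.8% in these data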;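 also: value is the 4 h activation minus the activation read at time zero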
* hit, by the source's call; · = no result given.

SMILES	CRFR2-BP antag	KLK7 zymogen act	Tn7 DDE FP	DDE Tn6 FP inh	CRFR2-BP ag	CendR NRP1 mod	KLK7 act conf	EDANS-DABCYL int
CCOC(=O)c1nn(-c2ccc3c(c2)CCN3C(C)=O)cc1O	10	175*	-6	-4	-3	-13	-4	19*
Cc1ccc(S(=O)(=O)ON2C(=O)c3cccc4cccc(c34)C2=O)cc1	3	19*	-10	4	-1	1	-32	39*
CN1C2=N[C@@H](c3ccccc3)CC(=O)N2/C(=C\c2ccccc2)[C@H]1c1ccccc1	·	·	-2	-13	·	·	·	·
CCc1c(C)c2ccc(OCC(=O)OC)cc2oc1=O	-13	20*	6	-8	0	-5	22*	21*
CCSC1(SCC)N=C(N)C2(C#N)C(c3ccc(F)cc3)C12C#N (stereo not drawn)	-31	0	4	12	-5	12	·	·
COc1ccc2oc3cc(NCCN(C)C)ccc3c(=O)c2c1	·	66*	3	3	·	-6	80*	79*
CCCCc1cc(=O)oc2c(CN3CCN(C)CC3)c(O)ccc12	-12	53*	-9	-2	1	0	70*	75*
COc1ccc(NC(=O)OCCN2CCCC23CCC(c2ccccc2)CC3)cc1 (stereo not drawn)	·	·	-9	-6	·	·	·	·
CCCNC(=S)Nc1ccc2nc(-c3ccccn3)c(-c3ccccn3)nc2c1	-26	16*	0	-4	26	-23	44*	54*
CCOC(=O)CSc1nc2nc(Cl)c(Cl)nc2[nH]1	-2	36*	-7	-4	6	-8	30*	31*
CCN(CC)C(=O)CC[C@H]1CC[C@]2(CCCN(C(=O)c3cccnc3)C2)O1	·	0	-5	-7	·	·	·	·
NC(=S)c1cc2ccc(O)cc2oc1=O	17	24*	-1	0	-1	-189	70*	73*
COCCn1c(N)c(S(=O)(=O)c2cccs2)c2nc3ccccc3nc21	20	56*	-5	-7	-5	7	24*	26*
C/C(=N\NC(=O)c1ccncc1)c1cc2ccccc2oc1=O	-9	0	2	8	0	-8	·	·
CCOc1cc2c(C#N)c(N3CCOCC3)nc(N)c2c(N)n1	6	16*	3	4	1	-24	69*	66*
CC1(C)CC(=O)C2=C(C1)OC(N)=C(C#N)C2c1cc2c(cc1[N+](=O)[O-])OCO2 (stereo not drawn)	-40	108*	7	1	96*	72	65*	66*
O=S1(=O)N[C@H](Cc2ccccc2)COc2cc(N3CCCC3)ccc21	·	1	-4	1	·	·	·	·
O=C1CC/C=C\C[C@@H](CC(=O)N(CCO)Cc2ccccc2)C(=O)N2CCC[C@H]2CO1	-8	0	-1	1	-2	-12	·	·
N#Cc1cnn2ccc(-c3ccc4c(c3)CCC4)nc12	2	95*	2	2	-5	-1	57*	76*
COC(=O)C1=C(C)N(Cc2ccc(C(F)(F)F)cc2)C(=NCc2ccccc2)NC1c1cccc(Cl)c1 (stereo not drawn)	·	0	9	-5	·	·	·	·
CC(=O)Nc1c2c3c(cccc3n(C)c1=O)C(=O)c1ccccc1-2	-1	23*	0	3	4	53*	23*	21*
O=C(CNc1nnnn1-c1ccccc1)N1CCCC1	·	1	-4	0	·	·	·	·
COc1cccc(C(=O)COc2ccc3ccc(=O)oc3c2)c1	10	1	5	-1	0	-3	·	·
O=C1c2cccc3cccc(c23)C(=O)N1OS(=O)(=O)c1ccccc1	6	26*	-3	-1	-1	-9	-179	-10
Nn1c(SCC(=O)N2CCOCC2)nnc1-c1cc(-c2ccc(Cl)cc2)n[nH]1	·	0	-4	2	·	·	·	·
SMILES	CRFR2-BP antag	KLK7 zymogen act	Tn7 DDE FP	DDE Tn6 FP inh	CRFR2-BP ag	CendR NRP1 mod	KLK7 act conf	EDANS-DABCYL int
COc1ccc(NC(=S)Nc2ccc3c(c2)c(=O)n(C)n3-c2ccccc2)cc1	·	42*	9	-4	·	-5	36*	48*
COc1ccc(CN(C)CC(=O)Nc2ccccc2C(=O)NC2CC2)cc1	-3	0	5	1	0	-12	·	·
COc1cccc(N=c2oc3cc(O)ccc3cc2C(=O)NCC2CCCO2)c1 (stereo not drawn)	-37	66*	2	-3	1	-30	9	6.5*
NS(=O)(=O)c1ccc(N=Cc2c(O)n(-c3nccs3)c(=O)c3ccccc23)cc1	4	23*	11	3	-2	-4	18*	20*
O=C(NCCOC(=O)C1COc2ccccc2O1)C1COc2ccccc2O1 (stereo not drawn)	1	-1	-4	1	-1	2	·	·
CC(C)(C)[C@H]1CCC(=O)N([C@H](CSc2ccccc2)Cc2ccccc2)CC1	1	0	-9	0	2	16	·	·
C=CCN(CC=C)c1nc2ccccc2nc1C(C#N)C(=O)OC(C)C (stereo not drawn)	-24	19*	3	-2	25	-31	22*	22*
CN1C(=O)c2cccc3c(S(=O)(=O)NCCc4ccccc4)ccc1c23	0	-2	0	-2	0	7	·	·
CCc1ccc(/C=C/C(=O)NC2=NCCS2)cc1	·	·	-1	2	·	·	·	·
CC(=O)c1cccc(NC(=O)CC2S/C(=N/N=C/c3ccccc3)NC2=O)c1 (stereo not drawn)	12	0	6	2	-2	7	·	·
N=c1c(C(=O)NCC2CCCO2)cc2c(=O)n3ccccc3nc2n1C1CCCCC1 (stereo not drawn)	-14	35*	4	-1	0	2	6	3
O=C(NCc1ccco1)/C(=C/c1ccc(C(F)(F)F)cc1)c1nc2ccccc2[nH]1	-24	61*	-7	3	0	-30	84*	96*
c1cc2c3c(cccc3c1)C(N1CCOCC1)=N2	12	44*	-3	4	13	13	47*	46*
CC(=O)N1CCN(C(=O)CCn2nnc3ccccc32)CC1	·	0	-3	-3	·	·	·	·
COc1ccc(/C(C)=N/NC(=O)Cc2cc(=O)[nH][nH]2)cc1OC	·	0	-4	2	·	·	·	·
COc1ccc(NC(=O)/C(C#N)=C/c2cccnc2)c(OC)c1	-5	0	-1	9	1	-7	·	·
COc1cc2c3nnc(-c4ccc(F)cc4)c-3cn(Cc3ccc(F)cc3)c2cc1OC	-20	13*	-4	-5	0	-28	-5	-7
